Results published in ChEMBL document CHEMBL4152234, “Aminobenzothiazole derivatives stabilize the thermolabile p53 cancer mutant Y220C and show anticancer activity in p53-Y220C cell lines” (Eur J Med Chem, 2018).
Calls of active or inactive are those of the source. No cut-off for these calls is given here.

Columns and labels:
[1] = Solubility of the compound in water; assay type: physicochemical; settings: buffer
[2] = test system: Cellular tumor antigen p53 (Homo sapiens), P04637 [Y220C]; assay: Activation of p53 Y220C mutant in human NUGC3 cells assessed as change in CASP9 mRNA level at 60 uM after 18 hrs by RT-PCR method relative to control; assay type: cell-based
In short: (§1)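 p53 signalling qPCR array covering 84 genes. Cells were exposed for 18 h, with 0.5% DMSO in both compound and control samples. Total RNA was extracted and purified. Fold-changes were calculated by ΔΔCt using β2-microglobulin (B2M) as the housekeeping gene. Two independent biological replicates were run per cell line.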

[3] = test system: Cellular tumor antigen p53 (Homo sapiens), P04637 [Y220C]; assay: Activation of p53 Y220C mutant in human NUGC3 cells assessed as change in BTG2 mRNA level at 60 uM after 18 hrs by RT-PCR method relative to control; assay type: cell-based; in short: as §1
[4] = test system: Cellular tumor antigen p53 (Homo sapiens), P04637 [Y220C]; assay: Activation of p53 Y220C mutant in human NUGC3 cells assessed as change in PRKCA mRNA level at 60 uM after 18 hrs by RT-PCR method relative to control; assay type: cell-based
In short: (§2)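 p53 signalling qPCR array covering 84 p53 pathway genes. Cells were exposed for 18 h, and compound and control wells both held 0.5% DMSO. Total RNA was extracted and purified. Fold-changes were calculated by the ΔΔCt method against the untreated sample, with β2-microglobulin (B2M) as the housekeeping gene. Each cell line was run in two independent biological replicates.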

[5] = test system: Cellular tumor antigen p53 (Homo sapiens), P04637 [Y220C]; assay: Activation of p53 Y220C mutant in human NUGC3 cells assessed as change in TP53AIP1 mRNA level at 60 uM after 18 hrs by RT-PCR method relative to control; assay type: cell-based; in short: as §2
[6] = test system: Cellular tumor antigen p53 (Homo sapiens), P04637 [Y220C]; assay: Activation of p53 Y220C mutant in human NUGC3 cells assessed as change in MYC mRNA level at 60 uM after 18 hrs by RT-PCR method relative to control; assay type: cell-based; in short: as §2
[7] = test system: Cellular tumor antigen p53 (Homo sapiens), P04637 [Y220C]; assay: Activation of p53 Y220C mutant in human NUGC3 cells assessed as change in RPRM mRNA level at 60 uM after 18 hrs by RT-PCR method relative to control; assay type: cell-based; in short: as §2
[8] = test system: Cellular tumor antigen p53 (Homo sapiens), P04637 [Y220C]; assay: Activation of p53 Y220C mutant in human NUGC3 cells assessed as change in GADD45A mRNA level at 60 uM after 18 hrs by RT-PCR method relative to control; assay type: cell-based; in short: as §1
[9] = test system: Cellular tumor antigen p53 (Homo sapiens), P04637 [Y220C]; assay: Activation of p53 Y220C mutant in human NUGC3 cells assessed as change in PCNA mRNA level at 60 uM after 18 hrs by RT-PCR method relative to control; assay type: cell-based; in short: as §2
[10] = test system: Cellular tumor antigen p53 (Homo sapiens), P04637 [Y220C]; assay: Activation of p53 Y220C mutant in human NUGC3 cells assessed as change in KAT2B mRNA level at 60 uM after 18 hrs by RT-PCR method relative to control; assay type: cell-based; in short: as §2
[11] = test system: Cellular tumor antigen p53 (Homo sapiens), P04637 [Y220C]; assay: Activation of p53 Y220C mutant in human NUGC3 cells assessed as change in TADA3 mRNA level at 60 uM after 18 hrs by RT-PCR method relative to control; assay type: cell-based; in short: as §2
[12] = test system: Cellular tumor antigen p53 (Homo sapiens), P04637 [Y220C]; assay: Activation of p53 Y220C mutant in human NUGC3 cells assessed as change in CRADD mRNA level at 60 uM after 18 hrs by RT-PCR method relative to control; assay type: cell-based; in short: as §1
[13] = test system: Cellular tumor antigen p53 (Homo sapiens), P04637 [Y220C]; assay: Activation of p53 Y220C mutant in human NUGC3 cells assessed as change in FASLG mRNA level at 60 uM after 18 hrs by RT-PCR method relative to control; assay type: cell-based; in short: as §1
[14] = test system: Cellular tumor antigen p53 (Homo sapiens), P04637 [Y220C]; assay: Activation of p53 Y220C mutant in human NUGC3 cells assessed as change in HK2 mRNA level at 60 uM after 18 hrs by RT-PCR method relative to control; assay type: cell-based; in short: as §1
[15] = biological target: T1, Cellular tumor antigen p53 (Homo sapiens, UniProt P04637); assay: Activation of p53 in human NUGC4 cells assessed as change in CHEK1 mRNA level at 60 uM after 18 hrs by RT-PCR method relative to control; assay type: cell-based; settings: read-out: FC
In short: (§3)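 p53 signaling qPCR array of 84 p53-pathway genes. Cells were treated in 6-well plates for 18 h with 0.5% DMSO in compound and control samples. Total RNA was extracted and fold-changes were obtained by the ΔΔCt method against untreated control, with β2-microglobulin (B2M) as housekeeping gene. Two independent biological replicates per cell line.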

[16] = biological target: T1, Cellular tumor antigen p53; assay: Activation of p53 in human NUGC4 cells assessed as change in CHEK2 mRNA level at 60 uM after 18 hrs by RT-PCR method relative to control; assay type: cell-based; settings: read-out: FC; in short: as §3
[17] = biological target: T1, Cellular tumor antigen p53; assay: Activation of p53 in human NUGC4 cells assessed as change in ESR1 mRNA level at 60 uM after 18 hrs by RT-PCR method relative to control; assay type: cell-based; settings: read-out: FC; in short: as §3
[18] = biological target: T1, Cellular tumor antigen p53; assay: Activation of p53 in human NUGC4 cells assessed as change in CDC25C mRNA level at 60 uM after 18 hrs by RT-PCR method relative to control; assay type: cell-based; settings: read-out: FC; in short: as §3
[19] = biological target: T1, Cellular tumor antigen p53; assay: Activation of p53 in human NUGC4 cells assessed as change in RB1 mRNA level at 60 uM after 18 hrs by RT-PCR method relative to control; assay type: cell-based; settings: read-out: FC
[20] = biological target: T1, Cellular tumor antigen p53; assay: Activation of p53 in human NUGC4 cells assessed as change in DNMT1 mRNA level at 60 uM after 18 hrs by RT-PCR method relative to control; assay type: cell-based; settings: read-out: FC; in short: as §3
[21] = biological target: T1, Cellular tumor antigen p53; assay: Activation of p53 in human NUGC4 cells assessed as change in TADA3 mRNA level at 60 uM after 18 hrs by RT-PCR method relative to control; assay type: cell-based; settings: read-out: FC
[22] = biological target: T1, Cellular tumor antigen p53; assay: Activation of p53 in human NUGC4 cells assessed as change in SIRT1 mRNA level at 60 uM after 18 hrs by RT-PCR method relative to control; assay type: cell-based; settings: read-out: FC
[23] = biological target: T1, Cellular tumor antigen p53; assay: Activation of p53 in human NUGC4 cells assessed as change in FADD mRNA level at 60 uM after 18 hrs by RT-PCR method relative to control; assay type: cell-based; settings: read-out: FC; in short: as §3
[24] = biological target: T1, Cellular tumor antigen p53; assay: Activation of p53 in human NUGC4 cells assessed as change in IGF1R mRNA level at 60 uM after 18 hrs by RT-PCR method relative to control; assay type: cell-based; settings: read-out: FC; in short: as §3
[25] = biological target: T1, Cellular tumor antigen p53; assay: Activation of p53 in human NUGC4 cells assessed as change in CCNB1 mRNA level at 60 uM after 18 hrs by RT-PCR method relative to control; assay type: cell-based; settings: read-out: FC; in short: as §3
[26] = biological target: T1, Cellular tumor antigen p53; assay: Activation of p53 in human NUGC4 cells assessed as change in CCNH mRNA level at 60 uM after 18 hrs by RT-PCR method relative to control; assay type: cell-based; settings: read-out: FC; in short: as §3
[27] = biological target: T1, Cellular tumor antigen p53; assay: Activation of p53 in human NUGC4 cells assessed as change in PRC1 mRNA level at 60 uM after 18 hrs by RT-PCR method relative to control; assay type: cell-based; settings: read-out: FC
[28] = biological target: T1, Cellular tumor antigen p53; assay: Activation of p53 in human NUGC4 cells assessed as change in HK2 mRNA level at 60 uM after 18 hrs by RT-PCR method relative to control; assay type: cell-based; settings: read-out: FC; in short: as §3
Huh-7 [29] = assay: Upregulation of NOXA mRNA level in p53 Y220C mutant knockout human HuH7 cells at 30 uM after 18 hrs by RT-PCR method; assay type: functional, cell-based
Huh-7 [30] = assay: Upregulation of BAX mRNA level in p53 Y220C mutant knockout human HuH7 cells at 30 uM after 18 hrs by RT-PCR method; assay type: functional, cell-based

With `CCNC(=O)c1c(O)c(I)c(-n2cccc2)c2sc(N(CC)CC)nc12` the solubility [1] was “Insoluble”, the fold change (FC) [2] was 1 and the fold change (FC) [3] was 1.9. It also gave a fold change (FC) [4] of 1.1, a fold change (FC) [5] of 1.5 and a fold change (FC) [6] of 2.4. The fold change (FC) [7] was 1.4, the fold change (FC) [8] was 2.2 and the fold change (FC) [9] was 0.8. It also gave a fold change (FC) [10] of 0.8, a fold change (FC) [11] of 0.8 and a fold change (FC) [12] of 1.1. The fold change (FC) [13] was 1.1, the fold change (FC) [14] was 1.7 and the fold induction at 60 µM [15] was 0.7. For the same compound, the fold induction at 60 µM [16] was 0.7, the fold induction at 60 µM [17] was 8.1 and the fold induction at 60 µM [18] was 0.9. It also gave a fold induction at 60 µM [19] of 0.8, a fold induction at 60 µM [20] of 0.8 and a fold induction at 60 µM [21] of 1. The fold induction at 60 µM [22] was 0.9, the fold induction at 60 µM [23] was 0.9 and the fold induction at 60 µM [24] was 0.8. The fold induction at 60 µM [25] was 0.7, the fold induction at 60 µM [26] was 0.9 and the fold induction at 60 µM [27] was 0.8. For the same compound, the fold induction at 60 µM [28] was 0.8, the Activity (Huh-7 [29]) was “inactive” and the Activity (Huh-7 [30]) was “inactive”.
